Published values collected from several papers.
Protocols differ between the studies behind these lines.
Matrix: plasma

Structure (SMILES) | species | route | dose | notes | endpoint | result
C[C@@]12C[C@@]3(O)O[C@@H](O1)[C@]1(COC(=O)c4ccccc4)[C@H]3C[C@@]12O[C@@H]1O[C@H](CO)[C@@H](O)[C@H](O)[C@H]1O | male Sprague-Dawley rat | oral | 80 mg/kg | – | MRT(0-inf) | 10.9 h
CCOc1c([C@H](C)n2nc(C)c3c(N)ncnc32)cc(Cl)c(F)c1[C@@H]1CNC(=O)C1 | male Sprague-Dawley rat | oral | 2 mg/kg | single dose | MRT(0-inf) | 8.49 h
C[C@H]1[C@@H](O)O[C@@H]2O[C@@]3(C)CC[C@H]4[C@H](C)CC[C@@H]1[C@@]24OO3 | male Sprague-Dawley rat | oral | 10 mg/kg | – | MRT(0-t) | 1.56 h
CC(=O)c1c(C)c2cnc(Nc3ccc(N4CCNCC4)cn3)nc2n(C2CCCC2)c1=O | male Sprague-Dawley rat | intravenous | 5 mg/kg | – | MRT | 2.5 h
COc1ccc(-c2coc3cc(O)cc(O)c3c2=O)cc1 | rat | intravenous | 2 mg/kg | – | MRT | 0.27 h
O=C1CCC(N2Cc3cc(C4CCN(Cc5ccccc5)CC4)ccc3C2=O)C(=O)N1 (stereo not drawn) | male Sprague-Dawley rat | oral | 3 mg/kg | – | MRT(0-t) | 3 h
Nc1ccn([C@@H]2O[C@H](CO)[C@@H](O)C2(F)F)c(=O)n1 | male Sprague-Dawley rat | intraperitoneal | 5 mg/kg | – | MRT(0-inf) | 0.88 h
CC[C@@H]([C@H](C)O)n1ncn(-c2ccc(N3CCN(c4ccc(OC[C@@H]5CO[C@@](Cn6cncn6)(c6ccc(F)cc6F)C5)cc4)CC3)cc2)c1=O | Sprague-Dawley rat | oral | 40 mg/kg | – | MRT(0-inf) | 22.1 h
Cn1c(=O)c2[nH]cnc2n(C)c1=O | male Sprague-Dawley rat | intravenous | 11.25 mg/kg | – | MRT(0-t) | 3.3 h
COc1ccc(N(Cc2csc(-c3ccccc3)n2)C(=O)CCCCCC(=O)NO)cc1 | female Sprague-Dawley rat | oral | 30 mg/kg | – | MRT | 3.18 h
C=CC(=O)N1CCC([C@@H]2CCNc3c(C(N)=O)c(-c4ccc(Oc5ccccc5)cc4)nn32)CC1 | Sprague-Dawley rat | oral | 16 mg/kg | – | MRT(0-inf) | 3.93 h
C[C@H]1Oc2cc(cnc2N)-c2c(nn(C)c2C#N)CN(C)C(=O)c2ccc(F)cc21 | male Sprague-Dawley rat | oral | 5 mg/kg | single dose | MRT(0-t) | 6.6 h
COc1nc(-c2cccc(-c3ccccc3)c2C)ccc1CNCCNC(=O)CCCCCCCCCCC(=O)N1CCN(CCNC(=O)c2cc3c(=O)n4cccc(C)c4nc3n(CCc3cccs3)c2=N)CC1 | male Sprague-Dawley rat | intravenous | 2 mg/kg | – | MRT(0-inf) | 5.1 h
CONC(=O)c1cccc2c1cc(C)n2-c1nc2c(c(NCc3ccccc3)n1)CCCN2 | male Sprague-Dawley rat | oral | 10 mg/kg | single dose | MRT | 1.55 h
COc1cc(-c2cc(C(C)=O)n3ccccc23)c(OC)cc1Cn1ccnc1 | male Sprague-Dawley rat | intravenous | 5 mg/kg | – | MRT(0-t) | 1.14 h
